Measurements published in ChEMBL document CHEMBL1152204, “Novel potent and highly selective human A(3) adenosine receptor antagonists belonging to the 4-amido-2-arylpyrazolo[3,4-c]quinoline series: molecular docking analysis and pharmacological studies” (Bioorg Med Chem, 2009).

Key:
[1] = molecular target: T1, Adenosine receptor A3 (Homo sapiens, UniProt P0DMS8); assay: Antagonist activity at human adenosine A3 receptor expressed in CHO cells assessed as inhibition of CI-IB-MECA-mediated inhibition of cAMP accumulation by competition protein binding assay; format: functional, cell-based
T1 sequence (P0DMS8 whole entry): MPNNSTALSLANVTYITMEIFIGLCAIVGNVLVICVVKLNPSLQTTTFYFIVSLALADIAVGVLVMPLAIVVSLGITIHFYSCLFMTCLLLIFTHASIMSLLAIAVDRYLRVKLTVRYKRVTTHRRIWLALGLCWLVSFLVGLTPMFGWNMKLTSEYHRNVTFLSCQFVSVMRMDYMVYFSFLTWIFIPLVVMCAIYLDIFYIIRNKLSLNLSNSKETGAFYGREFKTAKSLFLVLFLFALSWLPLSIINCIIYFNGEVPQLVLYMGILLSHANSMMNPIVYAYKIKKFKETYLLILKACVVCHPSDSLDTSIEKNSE
How it was run: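 hA3-CHO cells (1 × 10⁶/assay) preincubated 10 min at 37 °C in buffered saline pH 7.4 with adenosine deaminase (2 IU/ml) and Ro 20-1724. cAMP inhibited by 100 nM Cl-IB-MECA; antagonist 1 nM–1 µM. TCA stop, ether extraction, cAMP by [³H]cAMP/adrenal binding-protein competition. IC50 as mean of four experiments.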

[2] = molecular target: T2, Adenosine receptor A2b (Homo sapiens) (UniProt P29275); assay: Antagonist activity at human adenosine A2B receptor expressed in CHO cells assessed as inhibition of NECA-induced cAMP accumulation at 1 uM; format: functional, cell-based
T2 sequence (whole entry): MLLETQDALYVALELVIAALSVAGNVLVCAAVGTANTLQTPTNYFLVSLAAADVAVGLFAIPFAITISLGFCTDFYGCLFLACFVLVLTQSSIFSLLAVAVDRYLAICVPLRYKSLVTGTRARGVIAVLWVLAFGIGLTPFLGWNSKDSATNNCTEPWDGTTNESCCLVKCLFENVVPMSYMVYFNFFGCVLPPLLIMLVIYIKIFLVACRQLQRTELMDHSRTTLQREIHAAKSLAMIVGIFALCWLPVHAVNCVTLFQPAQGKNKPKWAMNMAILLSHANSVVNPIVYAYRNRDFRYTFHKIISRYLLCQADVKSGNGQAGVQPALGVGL
How it was run: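 Whole hA2B-CHO cells (1 × 10⁶/assay) in buffered saline, pH 7.4, with 2 IU/ml adenosine deaminase and Ro 20-1724; preincubated 10 min at 37 °C. Stimulated with 200 nM NECA; compound at 1 µM. Stopped with cold 6% TCA, ether-extracted; cAMP by [³H]cAMP competition protein binding; % inhibition reported.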

[3] = molecular target: T3, Adenosine receptor A1 (Homo sapiens) (UniProt P30542); assay: Displacement of [3H]DPCPX from human adenosine A1 receptor expressed in CHO cells at 1 uM by scintillation counting; format: cell-based
T3 sequence (whole entry): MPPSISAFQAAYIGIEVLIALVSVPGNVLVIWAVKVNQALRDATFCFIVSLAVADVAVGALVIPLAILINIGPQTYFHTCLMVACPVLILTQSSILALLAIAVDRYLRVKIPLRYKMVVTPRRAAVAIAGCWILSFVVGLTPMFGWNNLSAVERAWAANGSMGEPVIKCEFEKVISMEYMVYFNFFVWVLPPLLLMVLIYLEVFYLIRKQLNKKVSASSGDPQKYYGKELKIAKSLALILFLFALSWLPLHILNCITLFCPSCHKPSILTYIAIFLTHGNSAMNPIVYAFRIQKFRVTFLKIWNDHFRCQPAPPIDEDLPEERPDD
How it was run: (§1)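 hA1-CHO membranes (50 µg protein) with 1 nM [³H]DPCPX in 50 mM Tris-HCl pH 7.4, 120 min at 25 °C; nonspecific binding with 10 µM CHA. GF/B filtration. Ki from six to eight concentrations via Cheng–Prusoff (four duplicate assays); or % inhibition at 1 µM.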

[4] = molecular target: T4, Adenosine receptor A2a (Homo sapiens, UniProt P29274); assay: Displacement of [3H]ZM241385 from human adenosine A2A receptor expressed in CHO cells at 1 uM by scintillation counting; format: cell-based
T4 sequence (P29274 whole entry): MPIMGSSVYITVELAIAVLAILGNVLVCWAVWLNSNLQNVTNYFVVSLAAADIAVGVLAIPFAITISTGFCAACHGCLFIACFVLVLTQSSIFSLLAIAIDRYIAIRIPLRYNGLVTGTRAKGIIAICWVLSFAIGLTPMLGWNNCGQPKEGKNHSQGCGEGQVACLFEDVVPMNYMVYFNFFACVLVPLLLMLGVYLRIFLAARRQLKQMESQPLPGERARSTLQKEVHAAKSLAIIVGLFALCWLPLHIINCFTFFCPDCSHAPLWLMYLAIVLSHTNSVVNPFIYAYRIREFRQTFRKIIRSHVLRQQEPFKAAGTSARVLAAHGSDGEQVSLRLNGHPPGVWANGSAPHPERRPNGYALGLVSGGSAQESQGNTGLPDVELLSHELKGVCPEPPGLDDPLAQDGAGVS
How it was run: (§2)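 hA2A-CHO membranes (50 µg protein) with 1 nM [³H]ZM241385 in 50 mM Tris-HCl, 10 mM MgCl2, pH 7.4; 60 min at 4 °C; nonspecific binding with 1 µM ZM241385. GF/B filtration. Ki from six to eight concentrations via Cheng–Prusoff; or % inhibition at 1 µM.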

[5] = molecular target: T5, Adenosine receptor A3 (Rattus norvegicus) (UniProt P28647); assay: Displacement of [125I]AB-MECA from rat adenosine A3 receptor expressed in HEK293 cells at 1 uM by scintillation counting; format: cell-based
T5 sequence (whole entry): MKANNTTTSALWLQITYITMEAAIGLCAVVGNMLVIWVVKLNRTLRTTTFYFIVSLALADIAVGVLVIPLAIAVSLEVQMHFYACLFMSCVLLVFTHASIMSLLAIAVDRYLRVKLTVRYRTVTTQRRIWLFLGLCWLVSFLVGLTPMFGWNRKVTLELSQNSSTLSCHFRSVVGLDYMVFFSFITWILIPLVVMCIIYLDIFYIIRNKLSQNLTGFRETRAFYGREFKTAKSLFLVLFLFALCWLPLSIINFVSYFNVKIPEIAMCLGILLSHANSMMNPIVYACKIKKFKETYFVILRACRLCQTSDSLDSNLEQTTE
How it was run: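 rA3-HEK293 membranes (10 µg protein) with 0.5 nM [125I]AB-MECA in Tris-HCl/MgCl2/EDTA buffer pH 7.4; 120 min at 25 °C; GF/B filtration and scintillation counting; percent inhibition at 1 µM test compound.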

[6] = molecular target: T1, Adenosine receptor A3; assay: (§3) Displacement of [125I]AB-MECA from human adenosine A3 receptor expressed in CHO cells by scintillation counting; format: cell-based
How it was run: (§4)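 hA3-CHO membranes (50 µg protein) with 0.5 nM [125I]AB-MECA in 50 mM Tris-HCl, 10 mM MgCl2, 1 mM EDTA, pH 7.4; six to eight ligand concentrations; 120 min at 4 °C. Nonspecific binding: 1 µM AB-MECA. GF/B filtration. Ki by Cheng–Prusoff, means of four assays in duplicate.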

[7] = molecular target: T6, Adenosine receptor A3 (Homo sapiens) (UniProt P0DMS8); assay: as §3; format: cell-based; set-up: concentration or dose not given beside the values; settings: concentration not given here; how it was run: as §4
T6 sequence (whole entry): T1 sequence (P0DMS8 whole entry)

[8] = molecular target: T7, Adenosine receptor A1 (Homo sapiens, UniProt P30542); assay: Displacement of [3H]DPCPX from human adenosine A1 receptor expressed in CHO cells by scintillation counting; format: cell-based; how it was run: as §1
T7 sequence (P30542 whole entry): T3 sequence (whole entry)

[9] = molecular target: T4, Adenosine receptor A2a; assay: Displacement of [3H]ZM241385 from human adenosine A2A receptor expressed in CHO cells by scintillation counting; format: cell-based; how it was run: as §2

Structure (SMILES) | IC50 [1] | inhibition [2] | inhibition [3] | inhibition [4] | inhibition [5] | Ki [6] | inhibition [7] | Ki [8] | Ki [9]
O=C(Nc1nc2ccccc2c2cn(-c3ccccc3)nc12)c1cccc(C(F)(F)F)c1 | – | 2% | 23% | 1% | – | 60 nM | – | – | –
O=c1[nH]c2ccccc2c2cn(-c3cccc(C(F)(F)F)c3)nc12 | – | 3% | 2% | 5% | – | – | 4% | – | –
O=C(c1cccc(C(F)(F)F)c1)N(C(=O)c1cccc(C(F)(F)F)c1)c1nc2ccccc2c2cn(-c3ccccc3)nc12 | – | 6% | 4% | 3% | – | – | 24% | – | –
O=C(Nc1nc2ccccc2c2cn(-c3ccc(C(F)(F)F)cc3)nc12)c1ccccc1 | – | 3% | 10% | 1% | – | 140 nM | – | – | –
O=C(Nc1nc2ccccc2c2cn(-c3ccccc3)nc12)c1ccncn1 | – | 3% | 9% | 6% | – | 210 nM | – | – | –
Cc1cccc(-n2cc3c(n2)c(NC(=O)c2ccccc2)nc2ccccc23)c1 | – | – | – | – | – | – | – | – | 2860 nM
O=C(Nc1nc2ccccc2c2cn(-c3ccccc3)nc12)c1cscn1 | – | 2% | 12% | 1% | – | 60 nM | – | – | –
O=c1[nH]c2ccccc2c2cn(-c3ccc(C(F)(F)F)cc3)nc12 | – | 5% | 6% | 10% | – | 480 nM | – | – | –
O=C(Nc1nc2ccccc2c2cn(-c3ccccc3)nc12)c1cnccn1 | – | 2% | 6% | 6% | – | 65 nM | – | – | –
O=C(Nc1nc2ccccc2c2cn(-c3cccc(C(F)(F)F)c3)nc12)c1ccccc1 | – | 3% | 13% | 1% | – | 52 nM | – | – | –
Nc1nc2ccccc2c2cn(-c3ccc(C(F)(F)F)cc3)nc12 | – | 11% | 1% | 1% | – | – | 11% | – | –
O=C(Nc1nc2ccccc2c2cn(-c3ccccc3)nc12)c1ncccn1 | – | 1% | 6% | 2% | – | 945 nM | – | – | –
Cc1ccc(-n2cc3c(n2)c(NC(=O)c2ccccc2)nc2ccccc23)cc1 | – | – | – | 26% | – | – | – | – | –
Nc1nc2ccccc2c2cn(-c3cccc(C(F)(F)F)c3)nc12 | – | 4% | 6% | 7% | – | – | 30% | – | –
O=C(c1ccccc1)N(C(=O)c1ccccc1)c1nc2ccccc2c2cn(-c3ccccc3)nc12 | – | – | 0% | 0% | – | – | – | – | –
O=C(c1ccc(C(F)(F)F)cc1)N(C(=O)c1ccc(C(F)(F)F)cc1)c1nc2ccccc2c2cn(-c3ccccc3)nc12 | – | 1% | 17% | 1% | – | – | 29% | – | –
O=C(Nc1nc2ccccc2c2cn(-c3ccccc3)nc12)c1ccc(C(F)(F)F)cc1 | – | 4% | 10% | 3% | – | 415 nM | – | – | –

Next, values leading:

IC50 [1] | inhibition [2] | inhibition [3] | inhibition [4] | inhibition [5] | Ki [6] | inhibition [7] | Ki [8] | Ki [9] | Structure (SMILES)
145 nM | 3% | 4% | 2% | 21% | 24.7 nM | – | – | – | O=C(Nc1nc2ccccc2c2cn(-c3ccc(Cl)cc3)nc12)c1ccncc1
107 nM | 15% | 3% | 9% | 23% | 15.5 nM | – | – | – | O=C(Nc1nc2ccccc2c2cn(-c3ccccc3)nc12)c1ccccn1
– | – | 0% | 0% | – | 2 nM | – | – | – | O=C(Nc1nc2ccccc2c2cn(-c3ccccc3)nc12)c1ccccc1
76 nM | 1% | 26% | 1% | 27% | 10.5 nM | – | – | – | O=C(Nc1nc2ccccc2c2cn(-c3ccccc3)nc12)c1cccnc1
49 nM | 5% | – | 10% | 30% | 7.5 nM | – | 500 nM | – | Cc1ccc(C(=O)Nc2nc3ccccc3c3cn(-c4ccccc4)nc23)o1
21 nM | 3% | 34% | 20% | 29% | 3.4 nM | – | – | – | O=C(Nc1nc2ccccc2c2cn(-c3ccccc3)nc12)c1ccco1
26 nM | 35% | 20% | 1% | 5% | 6.3 nM | – | – | – | Cc1cccc(C(=O)Nc2nc3ccccc3c3cn(-c4ccccc4)nc23)c1
– | 6% | 45% | 1% | – | 50 nM | – | – | – | O=C(Nc1nc2ccccc2c2cn(-c3ccccc3)nc12)c1cccs1
41 nM | 1% | 8% | 1% | 26% | 5 nM | – | – | – | O=C(Nc1nc2ccccc2c2cn(-c3ccccc3)nc12)c1ccncc1
83 nM | 2% | 17% | 1% | 11% | 11.5 nM | – | – | – | O=C(Nc1nc2ccccc2c2cn(-c3ccc(Cl)cc3)nc12)c1ccco1
– | 5% | 9% | 2% | – | 50 nM | – | – | – | O=C(Nc1nc2ccccc2c2cn(-c3ccccc3)nc12)c1ccoc1
54 nM | 38% | 6% | 1% | 7% | 11.5 nM | – | – | – | Cc1ccc(C(=O)Nc2nc3ccccc3c3cn(-c4ccccc4)nc23)cc1
– | 2% | 1% | 2% | – | 40 nM | – | – | – | O=C(Nc1nc2ccccc2c2cn(-c3ccccc3)nc12)c1ccsc1
